Laboratory results taken from ChEMBL document CHEMBL4219238, “Design, synthesis, molecular modelling and in vitro cytotoxicity analysis of novel carbamate derivatives as inhibitors of Monoacylglycerol lipase” (Bioorg Med Chem, 2018).
The source made the active and inactive calls. No cut-off for these calls is given here.

Experiments:
Monoglyceride lipase = molecular target: T1, Monoglyceride lipase (Mus musculus, UniProt O35678); experiment: Inhibition of MAGL in mouse B16-F10 cells using 7-HRA as substrate preincubated for 60 mins followed by substrate addition measured every 2.5 mins for 2 hrs by fluorescence assay; type: cell-based; conditions: read-out: IC50
T1 sequence (O35678 whole entry): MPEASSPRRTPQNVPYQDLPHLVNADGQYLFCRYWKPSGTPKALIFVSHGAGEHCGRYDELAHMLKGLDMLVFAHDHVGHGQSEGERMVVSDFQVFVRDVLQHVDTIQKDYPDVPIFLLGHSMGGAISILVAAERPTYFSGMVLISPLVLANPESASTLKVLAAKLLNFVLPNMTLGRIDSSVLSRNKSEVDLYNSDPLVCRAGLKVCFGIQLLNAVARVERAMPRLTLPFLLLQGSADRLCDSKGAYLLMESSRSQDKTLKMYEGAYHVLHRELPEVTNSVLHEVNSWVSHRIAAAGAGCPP

[1] = molecular target: T2, Monoglyceride lipase (Mus musculus) (UniProt O35678); experiment: Inhibition of MAGL in mouse B16-F10 intact cells at 10 uM using 7-HRA as substrate preincubated for 6 hrs followed by substrate addition by fluorescence assay; type: cell-based
T2 sequence (whole entry): T1 sequence (O35678 whole entry)
Summary of the method: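 Intact B16-F10 cells cultured 6 h with compound or DMSO, homogenised 30 min at 4 °C in lysis buffer and spun 1,500 × g 5 min. 1 μg lysate assayed with 10 μM 7-HRA (ex 571/em 588 nm); 5-min values reported; mean ± SEM, n = 3.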

B16-F10 [2] = experiment: Induction of apoptosis in mouse B16F10 cells assessed as live cells at 10 uM after 48 hrs by Annexin V-FITC/propidium iodide staining based flow cytometry (reference value: 88.04%); type: functional
B16-F10 [3] = experiment: Induction of apoptosis in mouse B16F10 cells assessed as early apoptotic cells at 10 uM after 48 hrs by Annexin V-FITC/propidium iodide staining based flow cytometry (reference value: 1.75%); type: functional
B16-F10 [4] = experiment: Induction of apoptosis in mouse B16F10 cells assessed as late apoptotic cells at 10 uM after 48 hrs by Annexin V-FITC/propidium iodide staining based flow cytometry (reference value: 7.39%); type: functional
B16-F10 [5] = experiment: Induction of apoptosis in mouse B16F10 cells assessed as live cells at 35 nM after 48 hrs by Annexin V-FITC/propidium iodide staining based flow cytometry (reference value: 79.55%); type: functional
B16-F10 [6] = experiment: Induction of apoptosis in mouse B16F10 cells assessed as early apoptotic cells at 35 nM after 48 hrs by Annexin V-FITC/propidium iodide staining based flow cytometry (reference value: 1.43%); type: functional
B16-F10 [7] = experiment: Effect on MAGL mRNA expression in mouse B16F10 cells by RT-PCR method; type: functional
B16-F10 [8] = experiment: Effect on ABHD6 mRNA expression in mouse B16F10 cells by RT-PCR method; type: functional
B16-F10 [9] = experiment: Effect on ABHD12 mRNA expression in mouse B16F10 cells by RT-PCR method; type: functional
[10] = Induction of apoptosis in HEK293T cells assessed as live cells at 10 uM after 48 hrs by Annexin V-FITC/propidium iodide staining based flow cytometry (reference value: 82.43%); type: cell-based, HEK-293T; conditions: human, read-out: Activity
Summary of the method: (§1)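 HEK293T (DMEM with 10% FBS) or MCF7 (DMEM/Ham's F-12 1:1, 10% FBS) cells treated 48 h with 10 μM compound or DMSO. Staining with Alexa Fluor 488 annexin V plus 5 μg/ml PI in HEPES/NaCl/CaCl2 binding buffer; 10,000 cells per sample read by flow cytometry; n = 3, mean ± S.E.M.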

HEK-293T = experiment: Induction of apoptosis in HEK293T cells assessed as early apoptotic cells at 10 uM after 48 hrs by Annexin V-FITC/propidium iodide staining based flow cytometry (reference value: 7.41%); type: cell-based; conditions: human; summary of the method: as §1
MCF7 = experiment: Induction of apoptosis in human MCF7 cells assessed as live cells at 10 uM after 48 hrs by Annexin V-FITC/propidium iodide staining based flow cytometry (reference value: 82.58%); type: functional; summary of the method: as §1
[11] = molecular target: T3, Monoglyceride lipase (Homo sapiens) (UniProt Q99685); experiment: Inhibition of MAGL in human MCF7 cells at 10 uM using 7-HRA as substrate preincubated for 6 hrs followed by substrate addition by fluorescence assay; type: cell-based
T3 sequence (whole entry): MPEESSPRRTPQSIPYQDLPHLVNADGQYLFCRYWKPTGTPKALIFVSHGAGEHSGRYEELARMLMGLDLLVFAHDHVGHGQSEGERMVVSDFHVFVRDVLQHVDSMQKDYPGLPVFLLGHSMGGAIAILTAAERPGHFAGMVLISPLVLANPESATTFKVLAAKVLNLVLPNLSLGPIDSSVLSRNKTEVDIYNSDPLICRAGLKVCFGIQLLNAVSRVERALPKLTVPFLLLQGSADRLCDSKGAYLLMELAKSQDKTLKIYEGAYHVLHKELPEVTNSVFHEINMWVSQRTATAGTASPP
Summary of the method: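 MCF7 cells cultured 6 h with 10 μM compound or DMSO, then lysed; MAGL activity measured on total cell lysate using the 7-HRA fluorogenic assay.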

B16-F10 [12] = experiment: Induction of apoptosis in mouse B16F10 cells assessed as apoptotic cells after 48 hrs by Annexin V-FITC/propidium iodide staining based flow cytometry

For O=C(Nc1cccc(-c2ccc(C(F)(F)F)cc2)c1)OCc1ccco1, the IC50 (Monoglyceride lipase) was 13.2 µM, the inhibition [1] was “Active” and the Activity (B16-F10 [2]) was 17.8%. For the same compound, the Activity (B16-F10 [3]) was 3.87%, the Activity (B16-F10 [4]) was 64.08% and the Activity (B16-F10 [5]) was 66.12%. The Activity (B16-F10 [6]) was 1.9%, the deltaCT (B16-F10 [7]) was 11.05 and the deltaCT (B16-F10 [8]) was 10.73. The deltaCT (B16-F10 [9]) was 16.84, the viability at 48 h, 10 µM [10] was 81.4% and the Activity (HEK-293T) was 8.13%. The Activity (MCF7) was 60.27%, the inhibition [11] was “Active” and the Activity (B16-F10 [12]) was “Dose-dependent effect”.
